From ChEMBL document CHEMBL4715824, “Chemical Proteomic Characterization of a Covalent KRASG12C Inhibitor” (ACS Med Chem Lett, 2018)
Active and inactive are the calls of the source. The calls are words filed in the database; no cut-off is given here.

Columns and labels:
Homo sapiens [1] = species: Homo sapiens; assay: Covalent inhibition of GDP bound His-tagged KRAS G12C/C51L/C80L/C118S mutant (1 to 169 residues) (unknown origin) expressed in Escherichia coli assessed as enzyme-compound adduct formation at Cys12 residue by measuring ratio of Kinact/Ki measured up to 20 mins by mass spectrometry analysis relative to ARS-853; details: time min <=20
Heme oxygenase 2 = molecular target: T1, Heme oxygenase 2 (Homo sapiens, UniProt P30519); assay: (§1) Covalent binding affinity to HMOX2 at Cys282 residue in human NCI-H358 cells assessed as reduction of log2 H/L ratio for tryptic peptide […] incubated for 4 hrs followed by cell lysis and subsequently labelled with light thiol probe N-((S)-18-iodo-11-isopropyl-10,13,17-trioxo-3,6-dioxa-9,12,16-triazaoctadecyl)-6-((4R,5S)-5-methyl-2-oxoimidazolidin-4-yl)hexanamide and heavy thiol probe 4 for 1 hr under dark conditions followed by tryptic digestion for overnight and measured by discovery ABPP based nano LC-MS/MS analysis
T1 sequence (P30519 whole entry): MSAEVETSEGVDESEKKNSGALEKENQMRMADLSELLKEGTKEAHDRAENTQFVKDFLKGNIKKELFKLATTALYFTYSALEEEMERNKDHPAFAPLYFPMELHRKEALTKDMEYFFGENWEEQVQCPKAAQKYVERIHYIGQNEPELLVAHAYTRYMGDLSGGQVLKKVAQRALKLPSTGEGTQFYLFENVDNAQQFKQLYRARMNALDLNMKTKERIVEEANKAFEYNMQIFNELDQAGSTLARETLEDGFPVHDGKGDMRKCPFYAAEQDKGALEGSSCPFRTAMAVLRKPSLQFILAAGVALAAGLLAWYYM
Procedure, shortened: (§2)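 H358 cells were treated 4 h with DMSO, 0.08, 0.4, 2 or 10 μM, each paired with DMSO control cells, in biological duplicate. After lysis and denaturation, treated lysate took heavy thiol probe and control lysate took light probe. Lysates were combined equally, and probe-labelled tryptic peptides were streptavidin-enriched. Peptides were run twice by 180 min data-dependent nano LC-MS/MS. Hits needed log2 H/L below −0.776 (3σ) plus a dose-dependent decrease.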

[2] = tested on: GTPase KRas (Homo sapiens), P01116 [G12C]; assay: as §1, with “KRAS G12C mutant” for “HMOX2”, “Cys12” for “Cys282”; procedure, shortened: as §2
GTPase KRas = GTPase KRas (Homo sapiens, UniProt P01116, G12C); assay: as above; procedure, shortened: as §2
Homo sapiens [3] = species: Homo sapiens; assay: Covalent inhibition of GDP bound His-tagged KRAS G12C/C51L/C80L/C118S mutant (1 to 169 residues) (unknown origin) expressed in Escherichia coli assessed as enzyme-compound adduct formation at Cys12 residue by measuring ratio of Kinact/Ki measured up to 20 mins by mass spectrometry analysis; details: time min <=20
Procedure, shortened: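 KRAS G12C was held fixed at 2 μM and incubated with varying compound concentrations. Fraction of covalent Cys12 adduct over time was measured by intact-protein LC-MS, and kinact/KI was calculated from these kinetic data.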

[4] = molecular target: T2, Peroxiredoxin-like 2A (Homo sapiens) (UniProt Q9BRX8); assay: (§3) Covalent binding affinity to FAM213A in human NCI-H358 cells assessed as log2 H/L ratio at 10 uM pretreated for 3 hrs followed by N-(((6S,7R)-7-(4-chloro-3-fluorophenyl)-1,4-oxazepan-6-yl)methyl)-2-hydroxyacetamide treatment for 3 hrs by competitive TMT click chemistry pull-down experiment based LC-MS/MS analysis; assay type: cell-based; details: time 6.0 hrs
T2 sequence (whole entry): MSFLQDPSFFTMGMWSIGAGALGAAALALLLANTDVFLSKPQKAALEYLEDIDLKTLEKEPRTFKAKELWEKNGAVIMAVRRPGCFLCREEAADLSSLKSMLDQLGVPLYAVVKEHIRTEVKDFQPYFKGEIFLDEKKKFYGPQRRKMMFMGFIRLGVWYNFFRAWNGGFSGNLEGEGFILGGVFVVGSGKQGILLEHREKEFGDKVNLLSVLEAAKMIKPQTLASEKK
Procedure, shortened: (§4)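 H358 cells were pretreated with DMSO (n = 3) or 10 μM compound for 3 h, then 2 μM alkyne probe was added for another 3 h. Cells were lysed, clicked onto azide-agarose resin, digested, TMT-labelled and pooled. The pool was fractionated by high-pH HPLC and each fraction run twice by 60 min low-pH nano LC-MS/MS. Readout was log2 compound/DMSO normalized reporter intensity, with a least-squares means test and FDR adjustment.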

NCI-H23 = assay: Antiproliferative activity against human NCI-H23 cells harboring KRAS G12C mutant assessed as reduction in cell viability; assay type: functional, cell-based
[5] = molecular target: T3, Quinone oxidoreductase (Homo sapiens) (UniProt Q08257); assay: as §3, with “CRYZ at Cys45 residue” for “FAM213A”; assay type: cell-based; details: time 6.0 hrs; procedure, shortened: as §4
T3 sequence (whole entry): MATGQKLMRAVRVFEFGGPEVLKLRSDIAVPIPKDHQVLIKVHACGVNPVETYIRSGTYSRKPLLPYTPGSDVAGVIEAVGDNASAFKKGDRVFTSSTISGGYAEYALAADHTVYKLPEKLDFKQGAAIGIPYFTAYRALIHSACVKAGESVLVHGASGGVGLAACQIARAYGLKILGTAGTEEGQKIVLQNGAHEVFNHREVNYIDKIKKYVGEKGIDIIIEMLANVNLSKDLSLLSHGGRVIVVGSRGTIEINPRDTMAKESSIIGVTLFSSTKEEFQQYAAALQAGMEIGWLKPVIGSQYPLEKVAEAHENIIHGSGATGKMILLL

[6] = molecular target: T4, Synaptic vesicle membrane protein VAT-1 homolog (Homo sapiens, UniProt Q99536); assay: as §1, with “VAT1” for “HMOX2”, “Cys” for “Cys282”; procedure, shortened: as §2
T4 sequence (Q99536 whole entry): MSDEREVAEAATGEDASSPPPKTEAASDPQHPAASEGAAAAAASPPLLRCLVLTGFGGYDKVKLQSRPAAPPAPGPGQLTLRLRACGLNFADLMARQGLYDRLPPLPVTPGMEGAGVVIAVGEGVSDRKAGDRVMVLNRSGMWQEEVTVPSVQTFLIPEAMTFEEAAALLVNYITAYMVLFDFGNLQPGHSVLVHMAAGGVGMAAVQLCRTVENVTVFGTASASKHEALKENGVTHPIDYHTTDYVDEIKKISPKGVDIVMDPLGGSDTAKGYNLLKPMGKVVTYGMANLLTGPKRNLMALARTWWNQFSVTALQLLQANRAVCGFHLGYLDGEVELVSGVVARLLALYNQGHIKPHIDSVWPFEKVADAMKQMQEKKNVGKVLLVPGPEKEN

[7] = molecular target: T2, Peroxiredoxin-like 2A (Homo sapiens); assay: Covalent binding affinity to FAM213A in human NCI-H358 cells incubated for 4 hrs followed by cell lysis and subsequently labelled with light thiol probe N-((S)-18-iodo-11-isopropyl-10,13,17-trioxo-3,6-dioxa-9,12,16-triazaoctadecyl)-6-((4R,5S)-5-methyl-2-oxoimidazolidin-4-yl)hexanamide and heavy thiol probe 4 for 1 hr under dark conditions followed by tryptic digestion for overnight and measured by discovery ABPP based nano LC-MS/MS analysis
MIA PaCa-2 = assay: Antiproliferative activity against human MIA PaCa-2 cells harboring KRAS G12C mutant assessed as reduction in cell viability; assay type: functional, cell-based
[8] = molecular target: T4, Synaptic vesicle membrane protein VAT-1 homolog; assay: as §1, with “VAT1” for “HMOX2”, “Cys” for “Cys282”; procedure, shortened: as §2; remark: listed apart in the source

With `C=CC(=O)N1CCN(c2ncnc3c(F)c(-c4c(O)cccc4F)c(Cl)cc23)CC1` the fold change (FC) (Homo sapiens [1]) was 6, the IC50 (Heme oxygenase 2) was 7.64 µM and the inhibition [2] was “Dose-dependent effect”. The IC50 (GTPase KRas) was 1.59 µM, the Ratio (Homo sapiens [3]) was 501 M⁻¹ s⁻¹ and the Ratio [4] was -1.7. It also gave an IC50 (NCI-H23) of 0.7 µM, a Ratio [5] of 0.15 and an IC50 [6] of 4.48 µM. For the same compound, the Activity [7] was “inactive”, the IC50 (MIA PaCa-2) was 0.12 µM and the IC50 [8] was 4.54 µM.
